Converted amounts (≈) assume the structure as drawn.
Tests used:
Assay type in all cases: functional
Escherichia coli = test: Antibacterial activity against Escherichia coli MTCC 443
Bacillus subtilis = test: Antibacterial activity against Bacillus subtilis MTCC 441
Staphylococcus aureus = test: Antibacterial activity against Staphylococcus aureus MTCC 96
Streptococcus pyogenes = test: Antibacterial activity against Streptococcus pyogenes MTCC 442
[1] = system: Mycobacterium tuberculosis; test: Antitubercular activity against Mycobacterium tuberculosis H37Rv by Lowenstein-Jensen slope method
How it was run: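 Lowenstein–Jensen medium used both to grow the strain and to dilute test drugs. Inoculum adjusted to 1 mg/mL. Compounds were made as 2 mg/mL stocks and diluted with 1% DMSO. Primary screen at 500, 250 and 125; actives were retested at 100 down to 1.5625 (twofold series). MIC is the minimum concentration inhibiting 99% of growth. Vehicle and reference controls were included, and tests were run in duplicate.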

Candida albicans = test: Antifungal activity against Candida albicans MTCC 227
Aspergillus niger = test: Antifungal activity against Aspergillus niger MTCC 282
Aspergillus clavatus = test: Antifungal activity against Aspergillus clavatus MTCC 1323

Compound	MIC99 (Escherichia coli) [µg/mL]	MIC99 (Bacillus subtilis) [µg/mL]	MIC99 (Staphylococcus aureus) [µg/mL]	MIC99 (Streptococcus pyogenes) [µg/mL]	MIC99 [1] [µg/mL]	MIC99 (Candida albicans) [µg/mL]	MIC99 (Aspergillus niger) [µg/mL]	MIC99 (Aspergillus clavatus) [µg/mL]
GENTAMICIN	0.05	1	0.25	0.5				
O=C(O)c1cn(C2CC2)c2cc(N3CCNCC3)c(F)cc2c1=O [CIPROFLOXACIN]	25 (≈ 75.4 µM)	25 (≈ 75.4 µM)	50 (≈ 151 µM)	50 (≈ 151 µM)				
NNC(=O)c1ccncc1 [ISONIAZID]					0.2 (≈ 1.46 µM)			
O=C(/C=C/c1cn(-c2ccccc2)nc1-c1ccc(F)cc1)c1ccc(Cl)cc1	6.25 (≈ 15.5 µM)	12.5 (≈ 31 µM)	25 (≈ 62.1 µM)	20 (≈ 49.6 µM)	10 (≈ 24.8 µM)	100 (≈ 248 µM)	> 100	> 100
Fc1ccc(-c2nn(-c3ccccc3)cc2C2=NNC(c3ccc(Br)cc3)C2)cc1 (configuration not stated)	6.25 (≈ 13.5 µM)	10 (≈ 21.7 µM)	6.25 (≈ 13.5 µM)	10 (≈ 21.7 µM)	50 (≈ 108 µM)	10 (≈ 21.7 µM)	10 (≈ 21.7 µM)	10 (≈ 21.7 µM)
CCn1cc(C(=O)O)c(=O)c2cc(F)c(N3CCNCC3)cc21 [NORFLOXACIN]	10 (≈ 31.3 µM)	10 (≈ 31.3 µM)	10 (≈ 31.3 µM)	10 (≈ 31.3 µM)				
CC1(C)S[C@@H]2[C@H](NC(=O)[C@H](N)c3ccccc3)C(=O)N2[C@H]1C(=O)O [AMPICILLIN]	100 (≈ 286 µM)	100 (≈ 286 µM)	250 (≈ 715 µM)	100 (≈ 286 µM)				
O=C(/C=C/c1cn(-c2ccccc2)nc1-c1ccc(F)cc1)c1ccc(F)cc1	25 (≈ 64.7 µM)	20 (≈ 51.8 µM)	6.25 (≈ 16.2 µM)	10 (≈ 25.9 µM)	25 (≈ 64.7 µM)	100 (≈ 259 µM)	20 (≈ 51.8 µM)	20 (≈ 51.8 µM)
Fc1ccc(-c2nn(-c3ccccc3)cc2C2=NNC(c3ccc(F)cc3)C2)cc1 (configuration not stated)	20 (≈ 49.9 µM)	25 (≈ 62.4 µM)	25 (≈ 62.4 µM)	25 (≈ 62.4 µM)	25 (≈ 62.4 µM)	20 (≈ 49.9 µM)	50 (≈ 125 µM)	50 (≈ 125 µM)
Fc1ccc(-c2nn(-c3ccccc3)cc2C2=NNC(c3ccccc3)C2)cc1 (configuration not stated)	10 (≈ 26.1 µM)	20 (≈ 52.3 µM)	50 (≈ 131 µM)	50 (≈ 131 µM)	25 (≈ 65.4 µM)	50 (≈ 131 µM)	50 (≈ 131 µM)	50 (≈ 131 µM)
Fc1ccc(-c2nn(-c3ccccc3)cc2C2=NNC(c3ccc(Cl)cc3)C2)cc1 (configuration not stated)	25 (≈ 60 µM)	25 (≈ 60 µM)	20 (≈ 48 µM)	20 (≈ 48 µM)	6.25 (≈ 15 µM)	100 (≈ 240 µM)	50 (≈ 120 µM)	50 (≈ 120 µM)
Cc1ccc(C(=O)/C=C/c2cn(-c3ccccc3)nc2-c2ccc(F)cc2)cc1	12.5 (≈ 32.7 µM)	20 (≈ 52.3 µM)	20 (≈ 52.3 µM)	25 (≈ 65.4 µM)	6.25 (≈ 16.3 µM)	50 (≈ 131 µM)	100 (≈ 261 µM)	100 (≈ 261 µM)
Cc1ccc(C2CC(c3cn(-c4ccccc4)nc3-c3ccc(F)cc3)=NN2)cc1 (configuration not stated)	50 (≈ 126 µM)	50 (≈ 126 µM)	12.5 (≈ 31.5 µM)	10 (≈ 25.2 µM)	10 (≈ 25.2 µM)	25 (≈ 63.1 µM)	100 (≈ 252 µM)	100 (≈ 252 µM)
O=C(N[C@H](CO)[C@H](O)c1ccc([N+](=O)[O-])cc1)C(Cl)Cl [CHLORAMPHENICOL]	50 (≈ 155 µM)	50 (≈ 155 µM)	50 (≈ 155 µM)	50 (≈ 155 µM)				
O=C(/C=C/c1cn(-c2ccccc2)nc1-c1ccc(F)cc1)c1ccc(Br)cc1	20 (≈ 44.7 µM)	20 (≈ 44.7 µM)	25 (≈ 55.9 µM)	20 (≈ 44.7 µM)	50 (≈ 112 µM)	10 (≈ 22.4 µM)	> 100	> 100
O=C(/C=C/c1cn(-c2ccccc2)nc1-c1ccc(F)cc1)c1ccccc1	20 (≈ 54.3 µM)	25 (≈ 67.9 µM)	10 (≈ 27.1 µM)	12.5 (≈ 33.9 µM)	50 (≈ 136 µM)	25 (≈ 67.9 µM)	50 (≈ 136 µM)	50 (≈ 136 µM)
NYSTATIN						100	100	100
COC1=CC(=O)C[C@@H](C)[C@]12Oc1c(Cl)c(OC)cc(OC)c1C2=O [GRISEOFULVIN]						500 (≈ 1420 µM)	100 (≈ 283 µM)	100 (≈ 283 µM)

— ChEMBL document CHEMBL2062456, “Green synthesis and anti-infective activities of fluorinated pyrazoline derivatives” (2012)
